Only some compounds are listed: those with a hit (about 2.1% of all), similar ones and a draw of the others.
INS promoter inh: TRM-6 insulin promoter activity inhibition; TRM-6 cells (human fetal islet line), insulin promoter-eGFP reporter, imaging; reporter expression induced with tamoxifen; 130,000 compounds, 0.9% hits; inhibition, % at 2 µM;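 active = inhibition above the mean plus 3 SD, with well images judged a real hit on visual review, cut at about 60% in these data, passing the limit was not always enough; inconclusive = inhibition over the cutoff but images rejected on review; inactive = inhibition not above the cutoff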
Dynein cargo inh: blocks dynein driven cargo transport along microtubules. 220,000 compounds, 0.47% hits. 3617.4 mouse cells, GR-EGFP nuclear translocation imaging; test concentration mostly 20 µM; stimulated with dexamethasone, 1 µM; hits give low values. z-score, hits read low. AID 1381;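 active = plate z-score of nuclear minus cytoplasmic receptor signal below a set negative limit, without overly bright fluorescence or cell loss, cut at about -3.5 in these data, passing the limit was not always enough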;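 note: z-score of nuclear minus cytoplasmic ring GR-EGFP intensity difference per well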
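medium = tetracycline-free induction medium containing charcoal-stripped FBS | probe or stimulus = dexamethasone, 1.0 µM final | timing = 48 h induction, then 1 h compound, then 30 min agonist, 37 °C | detection = automated 10x imaging of fixed Hoechst-stained cells | read-out basis = nuclear versus cytoplasmic GR-EGFP signal, averaged per well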
Autophagy mod: alters autophagy in cells; 190,000 compounds, 0.98% hits; calls only at 10 µM (by protocol); MEF GFP-LC3 puncta imaging; test concentration mostly 10 µM;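 active = percentage of spot-positive cells more than 3 SD above its plate mean, without a fluorescence outlier flag or 80% toxicity; inconclusive = no clear call, values can overlap the other calls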;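 note: spot-positive cell cutoff set from DMSO-treated cells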
Insulin prom up: MIN6 insulin promoter up-regulation; MIN6 insulin promoter-GFP reporter, high-content imaging; hits give high values; z-score at 5 µM; 190,000 compounds, 0.3% hits; AID 1625;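 active = z-score above 3 at 5 µM with at least 500 cells counted in the well; inconclusive = wells under 500 cells, flagged as cytotoxic or low count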
PERK inhibitor: blocks human PERK kinase; Q9NZJ5; CHO PERK-DD fusion, SEAP luminescence translation reporter; inhibition, % at 5.6 µM; 220,000 compounds, 0.17% hits; AID 1416;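 active = inhibition above the mean inhibition of all tested compounds plus 3 SD, set separately per screening campaign, cut at about 2.9% in these data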;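 note: PERK kinase domain activated by AP20187 dimerizer at 100 nM; 0% = DMSO with dimerizer and 100% = rapamycin at 8.4 µM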
* marks the source's active call; other numbers are inactive results; i = inactive; ? = inconclusive; . = no result given; + = active, no number.

SMILES	INS promoter inh	Dynein cargo inh	Autophagy mod	Insulin prom up	PERK inhibitor
CC(C)n1nnnc1-c1cc(Cl)cc(Cl)c1	.	0.51	i	-2	3.5*
CC(C)=CCC/C(C)=C/CCC(C)NCCN1CCNCC1 (stereo not given)	.	0.41	+	-1.1	0
CCOC(=O)C(=CN(CCc1ccccc1)CC(=O)OC)C(=O)OCC	35	-0.025	i	0.25	0
COc1ccc(Cl)cc1NC(=O)CCNC(=O)OCc1ccccc1	.	0.89	i	0.17	1
CN1CCN(NC(=O)c2ccc(Cl)s2)CC1	.	-0.51	i	-0.55	2
CC1=Nn2c(nnc2-c2ccccc2Cl)SC1	88*	-0.96	i	-0.43	1
Nc1nc(N2CCCCC2)c(C=O)c(N2CCCCC2)n1	.	-0.13	+	-0.74	0
CC(C)SC1=NC(C)(C)C=C(/C=C/c2ccc(Cl)cc2Cl)N1	-61	0.15	i	3.6*	-2
O=C(/C=C/Nc1ccc([N+](=O)[O-])cc1)c1ccc(Br)cc1	-35	-0.19	+	-0.23	0
CCCCn1c(SCC(=O)NCc2ccco2)nc2c(sc3ccccc32)c1=O	14	-1.3	i	0.65	0
COc1ccc(NS(=O)(=O)c2cc([N+](=O)[O-])ccc2N/N=C\c2c(C)[nH]c3ccccc23)cc1	.	-0.18	+	.	0
CCOC(=O)C1(CC/C(C)=N\NC(N)=O)CC(C)(C)OC1=O (stereo not given)	.	-0.89	+	.	1
COc1ccc(OC)c(-c2csc(NC(=O)Cc3cccs3)n2)c1	33	-0.71	i	-1.2	0
CCOc1ccccc1N(CC(=O)Nc1ccc2c(c1)OCCO2)S(C)(=O)=O	82*	-0.27	i	-1.3	-1
S=c1cnc2ccccc2[nH]1	45	-0.96	i	-1.2	-1
O=C(NC(Cc1c[nH]c2ccccc12)C(=O)O)/C(=C/c1ccc2c(c1)OCO2)NC(=O)c1ccccc1 (stereo not given)	73*	0.76	i	.	0
Cc1c(N2C(=O)CSC2c2ccc(F)cc2)c(=O)n(-c2ccccc2)n1C (stereo not given)	.	-0.31	.	-0.36	0
CN(C)S(=O)(=O)c1ccc(C(=O)OCc2nnc(-c3ccccc3)o2)cc1	.	-0.14	.	0.1	0
CCCCOc1ccc(C(=O)C(CN2CCOCC2)c2ccccc2)cc1 (stereo not given)	78*	-2.3	+	.	0
CCOc1cc(NC(=O)c2ccccn2)c(OCC)cc1NC(=O)c1ccc(C)cc1	0	1.9	i	0.16	0
O=S(=O)(Nc1ccc(C(F)(F)F)cn1)c1ccccc1	.	-1.4	.	1.2	1
OC1(c2cn(Cc3ccccc3)nn2)CCCCC1	.	-0.18	i	5.9*	0
COC(=O)c1c(NC(=O)CC2Nc3ccccc3NC2=O)sc(C)c1C (stereo not given)	-27	-0.53	+	.	0
Cc1[nH]c2ccccc2c1/C=N/Nc1cccc(C(=O)O)c1	.	0.51	.	1.2	1
Cc1ccc(NCCc2ccc(C)nc2)cc1	75*	-0.1	i	-0.85	0
SMILES	INS promoter inh	Dynein cargo inh	Autophagy mod	Insulin prom up	PERK inhibitor
O=C(O)c1ccc(N/N=C/c2cn(Cc3ccc(F)cc3)c3ccccc23)cc1	.	-0.95	.	-0.91	1
COc1ccc2cc(C(=O)Nc3ccc(S(N)(=O)=O)cc3)sc(=O)c2c1OC	.	0.94	i	0.23	1
C/C(=N\NC(=O)c1ccccc1)c1ccc(N2CCOCC2)cc1	-3	-3.6*	i	-0.53	1
CCn1c2ccccc2c2cc(NC(=O)COC(=O)c3cc(S(N)(=O)=O)c(Cl)cc3Cl)ccc21	.	1.2	i	0.99	0
CCN(CC)S(=O)(=O)c1ccc(NC(=O)C2CCCN(C(=O)c3ccc(Cl)cc3)C2)cc1 (stereo not given)	-37	-0.92	i	0.03	-1
CCCc1ncc(C(O)c2ccccc2OC)n1C (stereo not given)	.	-0.34	i	-0.72	0
CCOC(=O)c1cnc2c(C)c(C)ccc2c1Nc1ccc(S(=O)(=O)Nc2ncccn2)cc1	.	0.057	i	0.49	1
COc1ccc(CN(CC2CCC(C(=O)O)CC2)C(=S)Nc2cccc(C)c2)cc1 (stereo not given)	.	0.39	i	3.6*	1
CCCCc1nc2ccccc2[nH]1	89*	0.87	i	-0.11	2
